# Experimental data published in ChEMBL document CHEMBL1177638, “Synthesis of pyrrolo[3,2-h]quinolinones with good photochemotherapeutic activity and no DNA damage” (Bioorg Med Chem, 2010).
# pIC50: −log10 of the molar value. Calls of active or inactive are those of the source. The rule behind the calls is not given here.
# How the values were obtained:
# [1] = tested on: Jurkat; test: Induction of apoptosis in human Jurkat cells assessed as increase in mitochondrial ROS production at 1 uM after 6 hrs post-irradiation with 2.5 J/cm'2 by FACS analysis; assay type: functional
# Procedure, shortened: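 Jurkat cells were irradiated (2.5 J/cm²) with compound present and collected 6 h later. They were resuspended in HBSS with hydroethidine and DCFDA (2.5 and 5, respectively) and held at 37 °C for 15 or 30 min. Flow cytometry used 488 nm excitation, reading 620 nm for HE and 530 nm for DCF, with at least 10,000 events. Values are mean ± SD, three independent experiments.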
# [2] = tested on: Jurkat; test: Phototoxicity against human Jurkat cells irradiated with 2.5 J/cm'2 after 72 hrs by MTT assay; assay type: functional, cell-based; details: light or radiation study
# Procedure, shortened: (§1)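 Cells were seeded at 8 × 10³ and preincubated 18 h at 37 °C, 5% CO₂. Jurkat and K-562 grew in RPMI-1640, MCF-7 and NCTC-2544 in DMEM, and LoVo in Ham's F12, all with 10% FBS plus penicillin and streptomycin. Compounds in DMSO were diluted in HBSS, pH 7.2 (range 20–0.31; DMSO ≤1%) and applied 30 min at 37 °C. Wells were then UV-A irradiated (365 nm; 2.5 or 3.75 J/cm²), medium was replaced, and MTT was read after 72 h.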
# [3] = tested on: Jurkat; test: Induction of apoptosis in human Jurkat cells assessed as induction of loss of membrane potential at 2.5 uM after 4 hrs post irradiation with 20 J/cm'2 using JC1 staining by FACS; assay type: functional
# Procedure, shortened: (§2)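 JC-1 probe at 1 µg/mL in HBSS was added to Jurkat cells spun down 2 or 4 h after UV-A irradiation with the compound. Green (FL1) and orange (FL2) fluorescence were read by flow cytometry, ≥10,000 events per sample. Values are means ± SD of at least three independent experiments.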
# [4] = tested on: Jurkat; test: Cell cycle arrest in human Jurkat cells assessed as accumulation in G2/M phase at 1 uM irradiated with 25 J/cm'2 after 24 hrs by flow cytometry
# [5] = Phototoxicity against human sNCTC-2544 cells irradiated with 2.5 J/cm'2 after 72 hrs by MTT assay; assay type: functional, cell-based; details: NCTC-2544, light or radiation study; procedure, shortened: as §1
# [6] = tested on: Jurkat; test: Cell cycle arrest in human Jurkat cells assessed as accumulation in G1 phase at 1 uM irradiated with 25 J/cm'2 after 24 hrs by flow cytometry
# [7] = tested on: Jurkat; test: Cell cycle arrest in human Jurkat cells assessed as accumulation in subG1 phase at 1 uM irradiated with 20 J/cm'2 after 24 hrs by flow cytometry; assay type: functional
# Procedure, shortened: (§3)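 Exponentially growing Jurkat cells (5 × 10⁵) were irradiated with compound present. Drug was removed, and cells were kept 24 h in RPMI-1640, fixed in ice-cold 70% ethanol, and treated overnight with RNAse (10 KU/mL) in PBS. Cells were stained with propidium iodide and run on a flow cytometer, with DNA content reported as the fraction of cells in each cycle phase.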
# [8] = tested on: Jurkat; test: Induction of apoptosis in human Jurkat cells assessed as lysosomal dysfunction at 2.5 uM after 4 hrs post-irradiation with 2.5 J/cm'2 using acridine orange dye by flow cytometry; assay type: functional
# Procedure, shortened: (§4)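 Jurkat cells were irradiated (2.5 J/cm² UV-A) with the compound and collected 2 or 4 h later. They were resuspended in RPMI-1640 containing acridine orange 1 µM. Intact-lysosome cells were scored by red fluorescence on flow cytometry. Values are means ± SD of at least three independent experiments.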
# [9] = tested on: Jurkat; test: Induction of apoptosis in human Jurkat cells assessed as induction of loss of membrane potential at 2.5 uM after 2 hrs post-irradiation with 20 J/cm'2 by flow cytometry; assay type: functional; procedure, shortened: as §2
# [10] = tested on: Jurkat; test: Induction of apoptosis in human Jurkat cells assessed as induction of loss of membrane potential at 2.5 uM after 4 hrs post-irradiation with 20 J/cm'2 by flow cytometry; assay type: functional; procedure, shortened: as §2
# [11] = tested on: LoVo; test: Phototoxicity against human LoVo cells irradiated with 2.5 J/cm'2 after 72 hrs by MTT assay; assay type: functional, cell-based; details: light or radiation study; procedure, shortened: as §1
# [12] = Photodamaging activity to ribonuclease irradiated with 2.5 J/cm'2 UV light assessed as increase in carbonyl content; assay type: physicochemical
# Procedure, shortened: (§5)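 BSA or RNase A at 2 mg/mL in phosphate buffer was irradiated with the compound in a quartz cuvette for various times. Carbonyl content was measured spectrophotometrically after 2,4-dinitrophenylhydrazine derivatization.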
# [13] = Photodamaging activity to bovine serum albumin irradiated with 2.5 J/cm'2 UV light assessed as increase in carbonyl content; assay type: physicochemical; details: cattle; procedure, shortened: as §5
# [14] = tested on: Jurkat; test: Induction of apoptosis in human Jurkat cells assessed as lysosomal dysfunction at 1 uM after 4 hrs post-irradiation with 2.5 J/cm'2 using acridine orange dye by flow cytometry; assay type: functional
# Procedure, shortened: (§6)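 Jurkat cells were irradiated (2.5 J/cm²) with compound present and collected at 2 and 4 h. They were resuspended in RPMI-1640 containing acridine orange, and the percentage of red-fluorescent cells (intact lysosomes) was scored by flow cytometry. Values are mean ± SD of at least three independent experiments.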
# [15] = tested on: Jurkat; test: Cell cycle arrest in human Jurkat cells assessed as accumulation in S phase at 1 uM irradiated with 20 J/cm'2 after 24 hrs by flow cytometry; assay type: functional; procedure, shortened: as §3
# [16] = tested on: Jurkat; test: Induction of apoptosis in human Jurkat cells assessed as lysosomal dysfunction at 2.5 uM after 2 hrs post-irradiation with 2.5 J/cm'2 using acridine orange dye by flow cytometry; assay type: functional; procedure, shortened: as §4
# [17] = tested on: Jurkat; test: Induction of apoptosis in human Jurkat cells assessed as induction of loss of membrane potential at 2.5 uM after 2 hrs post-irradiation with 20 J/cm'2 using JC1 staining by FACS; assay type: functional; procedure, shortened: as §2
# [18] = tested on: Jurkat; test: Induction of apoptosis in human Jurkat cells assessed as increase in mitochondrial ROS production at 2.5 uM after 6 hrs post-irradiation with 2.5 J/cm'2 by FACS analysis; assay type: functional
# Procedure, shortened: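 Jurkat cells were collected 6 h after UV-A irradiation (2.5 J/cm²) with the compound and resuspended in HBSS with hydroethidine 2.5 µM or DCFDA 5 µM. They were incubated at 37 °C for 15 or 30 min. Flow cytometry used 488 nm excitation, with emission at 620 nm (HE) or 530 nm (DCF), acquiring ≥10,000 events. Values are means ± SD of three independent experiments.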
# [19] = tested on: Nucleic Acid; test: Binding affinity to UV irradiated pBR322 assessed as strand break by electrophoresis; assay type: nucleic-acid assay; details: Escherichia coli
# Procedure, shortened: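 Plasmid irradiated with the compound. Aliquots were then incubated at 37 °C with Fpg or Endo III. Bands were quantified densitometrically and supercoiled (Form I) and open circular (Form II) fractions were calculated.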
# [20] = tested on: K562; test: Phototoxicity against human K562 cells irradiated with 3.75 J/cm'2 after 72 hrs by MTT assay; assay type: functional, cell-based; details: K562, light or radiation study; procedure, shortened: as §1
# [21] = tested on: MCF7; test: Phototoxicity against human MCF7 cells irradiated with 3.75 J/cm'2 after 72 hrs by MTT assay; assay type: functional, cell-based; details: MCF7, light or radiation study; procedure, shortened: as §1
# [22] = Phototoxicity against human sNCTC-2544 cells irradiated with 3.75 J/cm'2 after 72 hrs by MTT assay; assay type: functional, cell-based; details: NCTC-2544, light or radiation study; procedure, shortened: as §1
# [23] = tested on: Nucleic Acid; test: Binding affinity to salmon testes DNA assessed as intercalation by linear dichroism experiment; assay type: nucleic-acid assay; details: Salmonidae
# Procedure, shortened: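 Salmon testes DNA was mixed with compound at [Drug]/[DNA] ratios of 0, 0.02 and 0.04 in 10 mM phosphate buffer, pH 7.2. Samples were oriented in a rotating cylindrical flow cuvette (0.14 cm path, 800 rpm), and linear dichroism spectra were recorded over roughly 250–450 nm.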
# [24] = tested on: MCF7; test: Phototoxicity against human MCF7 cells irradiated with 2.5 J/cm'2 after 72 hrs by MTT assay; assay type: functional, cell-based; details: MCF7, light or radiation study; procedure, shortened: as §1
# [25] = tested on: Jurkat; test: Induction of apoptosis in human Jurkat cells assessed as lysosomal dysfunction at 1 uM after 2 hrs post-irradiation with 2.5 J/cm'2 using acridine orange dye by flow cytometry; assay type: functional; procedure, shortened: as §6
# [26] = tested on: Jurkat; test: Induction of lipid peroxidation in human Jurkat cells irradiated with 2.5 J/cm'2 assessed as increase in malondialdehyde production after 24 hrs by TBARS assay relative to untreated control; assay type: functional, cell-based
# Procedure, shortened: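 Jurkat cells (500,000) were irradiated (2.5 J/cm²) with compound present and incubated 24 h. Supernatant was kept with BHT, and cells were lysed in 1% SDS, with protein measured by the Peterson method. Malondialdehyde was measured by thiobarbituric acid reaction (fluorescence, 553 nm) against a 1,1,3,3-tetraethoxypropane standard curve. Results are given as nmol TBARS normalized to protein.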
# [27] = tested on: K562; test: Phototoxicity against human K562 cells irradiated with 2.5 J/cm'2 after 72 hrs by MTT assay; assay type: functional, cell-based; details: K562, light or radiation study; procedure, shortened: as §1
# [28] = tested on: LoVo; test: Phototoxicity against human LoVo cells irradiated with 3.75 J/cm'2 after 72 hrs by MTT assay; assay type: functional, cell-based; details: light or radiation study; procedure, shortened: as §1
smiles,measurement,setting,value
O=c1ccc2ccc3occc3c2o1 [ANGELICIN],Activity,[1],Active
same,pIC50,[2],6.00
same,Activity,[3],58.8%
same,Activity,[4],10.2%
same,pIC50,[5],5.38
same,Activity,[6],12.3%
same,Activity,[7],30.8%
same,Activity,[8],50.85%
same,Activity,[9],1.08%
same,Activity,[10],41.2%
same,pIC50,[11],5.44
same,Activity,[12],Active
same,Activity,[13],Active
same,Activity,[14],6.63%
same,Activity,[15],46.7%
same,Activity,[16],15.03%
same,Activity,[17],98.92%
same,Activity,[18],15.82%
same,Activity,[19],Active
same,pIC50,[20],6.00
same,pIC50,[21],5.82
same,pIC50,[22],6.05
same,Activity,[23],Active
same,pIC50,[24],5.36
same,Activity,[25],9.82%
same,Activity,[26],Dose-dependent effect
same,pIC50,[27],5.92
same,pIC50,[28],5.82
